Experimental findings from ChEMBL document CHEMBL3596154, “Discovery of biaryl carboxylamides as potent RORγ inverse agonists” (Bioorg Med Chem Lett, 2015) are described below.

By EC50 is commonly meant the concentration at which the effect is half-maximal. A word on the IC50: it is the midpoint of a concentration-inhibition curve. In general, Papp B→A refers to the apparent permeability from the basolateral to the apical side of a cell layer. Usually Papp A→B stands for the apparent permeability from the apical to the basolateral side of a cell layer.

Series [1] has as its target T1, Nuclear receptor ROR-gamma (Homo sapiens, UniProt P51449).
T1 sequence (P51449 whole entry): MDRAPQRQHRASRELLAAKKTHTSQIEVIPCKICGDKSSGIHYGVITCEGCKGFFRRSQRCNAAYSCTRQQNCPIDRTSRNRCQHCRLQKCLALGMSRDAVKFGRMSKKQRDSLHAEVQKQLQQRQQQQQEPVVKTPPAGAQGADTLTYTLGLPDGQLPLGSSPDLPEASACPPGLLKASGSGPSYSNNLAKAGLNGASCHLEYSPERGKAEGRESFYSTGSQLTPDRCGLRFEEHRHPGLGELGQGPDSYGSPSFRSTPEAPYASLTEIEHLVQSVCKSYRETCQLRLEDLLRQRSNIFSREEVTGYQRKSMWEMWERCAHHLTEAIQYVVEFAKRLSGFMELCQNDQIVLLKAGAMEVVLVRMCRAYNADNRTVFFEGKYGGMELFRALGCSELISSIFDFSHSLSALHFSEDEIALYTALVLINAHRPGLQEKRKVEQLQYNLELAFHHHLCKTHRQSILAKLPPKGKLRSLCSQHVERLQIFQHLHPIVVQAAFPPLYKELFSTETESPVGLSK
The series can be described thus: Inverse agonist activity at Gal4 DNA binding domain-tagged human RORgammat expressed in HEK293T cells assessed as effect on receptor-mediated transcriptional activity by luciferase reporter gene assay. Type of series: functional, cell-based, HEK-293T. The procedure, abridged: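 293T cells transfected with a Gal4:RORγ luciferase reporter. Cells seeded day 1 and transfected day 2; compound added in assay medium after transfection. Day 3: cells lysed and luminescence read by dual-flash. Dose-response EC50 is the mean of at least two runs.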

Series [2] deals with T1, Nuclear receptor ROR-gamma. Put plainly: Inverse agonist activity at human recombinant GST-tagged RORgammat ligand binding domain assessed as effect on receptor-biotin tagged TRAP220 co-activator peptide interaction using 10 nM GST-RORgamma LBD by FRET-based assay. The essentials:
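Recombinant human GST-RORγ LBD (10 nM) with 40 nM biotin-TRAP220 co-activator peptide, 50 nM SAAPC, 1.5 nM Eu-anti-GST IgG. Buffer: 20 mM Tris-HCl pH 7.0, 60 mM NaCl, 5 mM MgCl2, 1 mM DTT, 0.1% BSA, 1.0% DMSO. FRET read on plate reader. IC50 is the mean of at least two runs.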

Series [3] in a line: Clearance in mouse hepatocytes relative to hepatic blood flow. It counts as ADME, cell-based, Liver, Hepatocyte. The conditions noted are these: read-out: CLH.
The nature of series [4]: Clearance in rat hepatocytes relative to hepatic blood flow. Type of series: ADME, cell-based, Liver, Hepatocyte. The conditions noted are these: read-out: CLH.
The nature of series [5]: Clearance in human hepatocytes relative to hepatic blood flow. The conditions noted are these: read-out: CLH. It counts as ADME, cell-based, Liver, Hepatocyte.
Series [6] concerns the target T1, Nuclear receptor ROR-gamma. The series can be described thus: Inverse agonist activity at human recombinant GST-tagged RORgammat ligand binding domain assessed as effect on receptor-biotin tagged TRAP220 co-activator peptide interaction using 10 nM GST-RORgamma LBD by FRET-based assay.
Series [7] in a line: Apparent permeability from basolateral to apical side in human Caco2 cells. It counts as ADME, cell-based. The note with it: Caco-2. In general terms: Caco-2 cells form a polarised layer with tight junctions and transporters.
Series [8] is described as follows: Apparent permeability from apical to basolateral side in human Caco2 cells. It counts as ADME, cell-based. The note with it: Caco-2.
A short description of series [9]: Inhibition of CYP450 (unknown origin). It counts as ADME. The conditions noted are these: human.

As to `NC(=O)c1ccc(Cl)c(-c2ccc3c(c2)CCCN3C(=O)c2c(F)cccc2Cl)c1`, the EC50 in series [1] is 200 nM. Moreover, the IC50 in series [2] is 220 nM.
Consider `NC(=O)c1cccc(-c2ccc3c(c2)CCCN3C(=O)c2c(F)cccc2Cl)c1`, for which, in series [2], the IC50 came to 6200 nM.
Take `Cc1ccc(C(N)=O)cc1-c1ccc2c(c1)CCCN2C(=O)c1c(F)cccc1Cl`: the concentration giving a half-maximal response (EC50) in [1] was 450 nM. The IC50 in [2] was determined as 300 nM.
As for `COc1ccc(C(N)=O)cc1-c1ccc2c(c1)CCCN2C(=O)c1c(F)cccc1Cl`, the IC50 in [2] was found to be 1000 nM.
Turning to `NC(=O)c1ccc(F)c(-c2ccc3c(c2)CCCN3C(=O)c2c(F)cccc2Cl)c1`, the half-inhibitory concentration (IC50) in series [2] came out at 10900 nM.
`NC(=O)c1cc(F)cc(-c2ccc3c(c2)CCCN3C(=O)c2c(F)cccc2Cl)c1`: the IC50 in series [2] is 13000 nM.
Consider `NC(=O)c1cc(-c2ccc3c(c2)CCCN3C(=O)c2c(F)cccc2Cl)ccc1F`, for which the IC50 in series [2] is 9300 nM.
Regarding `NC(=O)c1cc(-c2ccc3c(c2)CCCN3C(=O)c2c(F)cccc2Cl)c(F)cc1F`, the IC50 in series [2] was determined as 7100 nM.
As to `NC(=O)c1cc(-c2ccc3c(c2)CCCN3C(=O)c2c(F)cccc2Cl)c(Cl)cc1F`, in [1], the concentration for a half-maximal effect (EC50) turned out to be 140 nM. Moreover, in series [2], the 50% inhibitory concentration (IC50) was 550 nM.
For `CNC(=O)c1ccc(Cl)c(-c2ccc3c(c2)CCCN3C(=O)c2c(F)cccc2Cl)c1`, in that order: 200 nM and 100 nM.
As for `CN(C)C(=O)c1ccc(Cl)c(-c2ccc3c(c2)CCCN3C(=O)c2c(F)cccc2Cl)c1`, the half-maximal inhibitory concentration (IC50) in series [2] was 2100 nM.
With `CCNC(=O)c1ccc(Cl)c(-c2ccc3c(c2)CCCN3C(=O)c2c(F)cccc2Cl)c1`, the 50% effective concentration (EC50) in [1] is 160 nM. The IC50 in series [2] worked out at 330 nM.
Regarding `O=C(NC1CCCC1)c1ccc(Cl)c(-c2ccc3c(c2)CCCN3C(=O)c2c(F)cccc2Cl)c1`, the EC50 in [1] stood at 330 nM. The IC50 in [2] turned out to be 370 nM.
Consider `O=C(NCCO)c1ccc(Cl)c(-c2ccc3c(c2)CCCN3C(=O)c2c(F)cccc2Cl)c1`, for which, in [1], the EC50 worked out at 210 nM. For the same compound, the IC50 in series [2] came to 190 nM.
As for `O=C(NCC(O)CO)c1ccc(Cl)c(-c2ccc3c(c2)CCCN3C(=O)c2c(F)cccc2Cl)c1` (stereo not drawn), in series [2], the half-maximal inhibitory concentration (IC50) was found to be 750 nM.
Consider `COCCNC(=O)c1ccc(Cl)c(-c2ccc3c(c2)CCCN3C(=O)c2c(F)cccc2Cl)c1`, for which the IC50 in series [2] is 1340 nM.
Still for that read-out and setting: with `O=C(NCCN1CCOCC1)c1ccc(Cl)c(-c2ccc3c(c2)CCCN3C(=O)c2c(F)cccc2Cl)c1` the figure was 2120 nM; with `NC(=O)c1ccc(Cl)c(-c2ccc3c(c2)CCN3C(=O)c2c(F)cccc2Cl)c1`, 4800 nM.
Consider `NC(=O)c1ccc(Cl)c(-c2ccc3c(c2)CCCCN3C(=O)c2c(F)cccc2Cl)c1`, for which the concentration giving a half-maximal response (EC50) in series [1] came out at 530 nM. The IC50 in series [2] came to 360 nM.
In the case of `CC1CCc2cc(-c3cc(C(N)=O)ccc3Cl)ccc2N1C(=O)c1c(F)cccc1Cl` (stereo not drawn), the IC50 in [2] was found to be 10000 nM.
For the compound `CC1(C)Cc2cc(-c3cc(C(N)=O)ccc3Cl)ccc2N(C(=O)c2c(F)cccc2Cl)C1`, in series [1], the EC50 was 450 nM. Moreover, the IC50 in series [2] worked out at 640 nM.
For `CC1(C)CCN(C(=O)c2c(F)cccc2Cl)c2ccc(-c3cc(C(N)=O)ccc3Cl)cc21`, the concentration for a half-maximal effect (EC50) in series [1] is 300 nM. Also, the IC50 in series [2] was 200 nM.
Take `NC(=O)c1ccc(Cl)c(-c2ccc3c(c2)C(F)(F)CCN3C(=O)c2c(F)cccc2Cl)c1`: the hepatic extraction ratio is 0.83 in [3], 0.86 in series [4] and 0.74 in series [5]. In [2], the IC50 turned out to be 3600 nM.
For `NC(=O)c1ccc(Cl)c(-c2ccc3c(c2)OCCN3C(=O)c2c(F)cccc2Cl)c1`, the hepatic extraction ratio in series [3] was found to be 0.82; in series [4], 0.85; in [5] it was 0.76. The IC50 in series [2] worked out at 1900 nM.
For `CN1CCN(C(=O)c2c(F)cccc2Cl)c2ccc(-c3cc(C(N)=O)ccc3Cl)cc21`, in [1], the EC50 is 210 nM. Also, the IC50 in series [2] worked out at 250 nM.
Turning to `CN(C(=O)c1c(F)cccc1Cl)c1ccc(-c2cc(C(N)=O)ccc2Cl)cc1`, the IC50 in series [6] is 8700 nM.
Take `CCN(C(=O)c1c(F)cccc1Cl)c1ccc(-c2cc(C(N)=O)ccc2Cl)cc1`: the IC50 in series [6] worked out at 1290 nM.
As for `CN(C(=O)c1c(F)cccc1Cl)c1ccc(-c2cc(C(N)=O)ccc2Cl)cc1F`, the half-maximal inhibitory concentration (IC50) in series [6] stood at 1930 nM.
Consider `CN(C(=O)c1c(F)cccc1Cl)c1ccc(-c2cc(C(N)=O)ccc2Cl)cc1Cl`, for which, in series [6], the half-inhibitory concentration (IC50) was determined as 2090 nM.
On to `CN(C(=O)c1c(F)cccc1Cl)c1ccc(-c2cc(C(N)=O)ccc2Cl)cc1Br`, for which, in series [1], the EC50 amounted to 772 nM. Moreover, the IC50 in series [6] came out at 820 nM.
As for `Cc1cc(-c2cc(C(N)=O)ccc2Cl)ccc1N(C)C(=O)c1c(F)cccc1Cl`, in [6], the IC50 was determined as 4220 nM.
As for `CCc1cc(-c2cc(C(N)=O)ccc2Cl)ccc1N(C)C(=O)c1c(F)cccc1Cl`, the EC50 in series [1] is 350 nM. Also, the half-inhibitory concentration (IC50) in [6] is 730 nM.
As to `CN(C(=O)c1c(F)cccc1Cl)c1ccc(-c2cc(C(N)=O)ccc2Cl)cc1C(F)(F)F`, the EC50 in [1] was found to be 484 nM. Further, in [6], the IC50 was 230 nM.
As to `COc1cc(-c2cc(C(N)=O)ccc2Cl)ccc1N(C)C(=O)c1c(F)cccc1Cl`, in [1], the half-maximal effective concentration (EC50) worked out at 984 nM. Further, the half-inhibitory concentration (IC50) in [6] turned out to be 370 nM.
`CCN(C(=O)c1c(F)cccc1Cl)c1ccc(-c2cc(C(N)=O)ccc2Cl)cc1OC`: the IC50 in series [6] stood at 1500 nM.
With `CCN(C(=O)c1c(F)cccc1Cl)c1ccc(-c2cc(C(N)=O)ccc2Cl)cc1C(F)(F)F`, the IC50 in series [2] was 1600 nM.
Turning to `CCOc1cc(-c2cc(C(N)=O)ccc2Cl)ccc1N(C)C(=O)c1c(F)cccc1Cl`, the EC50 in [1] amounted to 181 nM. The IC50 in series [2] worked out at 50 nM.
For `CC(C)Oc1cc(-c2cc(C(N)=O)ccc2Cl)ccc1N(C)C(=O)c1c(F)cccc1Cl`, the EC50 in [1] is 182 nM. Moreover, the IC50 in series [2] is 54 nM.
For `CCCOc1cc(-c2cc(C(N)=O)ccc2Cl)ccc1N(C)C(=O)c1c(F)cccc1Cl`, in that order: 58 nM and 11 nM.
Consider `CCCCOc1cc(-c2cc(C(N)=O)ccc2Cl)ccc1N(C)C(=O)c1c(F)cccc1Cl`, for which, in [1], the EC50 worked out at 101 nM. The IC50 in series [2] is 22 nM.
Take `CN(C(=O)c1c(F)cccc1Cl)c1ncc(-c2cc(C(N)=O)ccc2Cl)cc1OCC(F)(F)F`: the Papp B→A in [7] came to 54.5 ×10⁻⁶ cm/s. Further, the EC50 in series [1] stood at 246 nM. In series [2], the IC50 came out at 20 nM. The Papp A→B in series [8] amounted to 35.9 ×10⁻⁶ cm/s. For the same compound, the “inhibition (INH)” value in series [9] is recorded as “Not Active”.
As for `[2H]C([2H])([2H])N(C(=O)c1c(F)cccc1Cl)c1ncc(-c2cc(C(N)=O)ccc2Cl)cc1OCC(F)(F)F`, in series [1], the EC50 stood at 245 nM. In addition, the half-inhibitory concentration (IC50) in [2] stood at 89 nM.
In the case of `CN(C(=O)c1c(F)cccc1Cl)c1ncc(-c2cc(C(N)=O)ccc2Cl)cc1OCC1CCC1`, the EC50 in series [1] was 58 nM. Further, the IC50 in series [2] amounted to 10 nM.
`[2H]C([2H])([2H])N(C(=O)c1c(F)cccc1Cl)c1ncc(-c2cc(C(N)=O)ccc2Cl)cc1OCC1CCC1`: in series [1], the half-maximal effective concentration (EC50) amounted to 60 nM. Also, the IC50 in [2] stood at 10 nM.
In the case of `CCNc1cc(-c2cc(C(N)=O)ccc2Cl)ccc1N(C)C(=O)c1c(F)cccc1Cl`, the EC50 in series [1] was 717 nM. Further, the IC50 in series [2] came out at 500 nM.
Consider `CCN(CC)c1cc(-c2cc(C(N)=O)ccc2Cl)ccc1N(C)C(=O)c1c(F)cccc1Cl`, for which the concentration for a half-maximal effect (EC50) in series [1] was found to be 12 nM. Also, the concentration for half-maximal inhibition (IC50) in series [2] stood at 3 nM.
The corresponding values for `CN(C(=O)c1c(F)cccc1Cl)c1ccc(-c2cc(C(N)=O)ccc2Cl)cc1N1CCCCC1` are 8 nM and 3 nM.
Take `Cn1ccc2c(S(=O)(=O)N(CC(F)(F)F)c3ccc(-c4cc(C(N)=O)ccc4Cl)cc3)cccc21`: in [2], the IC50 came out at 710 nM.
